# Rows were chosen to be rich in hits. Some 2.3% of all compounds tested hit in one or more screens of this group.
# TRPC6 act: activates the mouse TRPC6 cation channel | Q61143 | HEK293-TRPC6 membrane potential dye fluorescence; hits give high values | B-score at 10 µM | 310,000 tested, 0.13% active;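 active = B-score of the integrated fluorescence ratio above library mean plus 3 SD, and starting fluorescence ratio within library mean plus 5 SD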;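 note: higher score means more depolarization so channel activation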
# Target sequence (Q61143 whole entry, looked up): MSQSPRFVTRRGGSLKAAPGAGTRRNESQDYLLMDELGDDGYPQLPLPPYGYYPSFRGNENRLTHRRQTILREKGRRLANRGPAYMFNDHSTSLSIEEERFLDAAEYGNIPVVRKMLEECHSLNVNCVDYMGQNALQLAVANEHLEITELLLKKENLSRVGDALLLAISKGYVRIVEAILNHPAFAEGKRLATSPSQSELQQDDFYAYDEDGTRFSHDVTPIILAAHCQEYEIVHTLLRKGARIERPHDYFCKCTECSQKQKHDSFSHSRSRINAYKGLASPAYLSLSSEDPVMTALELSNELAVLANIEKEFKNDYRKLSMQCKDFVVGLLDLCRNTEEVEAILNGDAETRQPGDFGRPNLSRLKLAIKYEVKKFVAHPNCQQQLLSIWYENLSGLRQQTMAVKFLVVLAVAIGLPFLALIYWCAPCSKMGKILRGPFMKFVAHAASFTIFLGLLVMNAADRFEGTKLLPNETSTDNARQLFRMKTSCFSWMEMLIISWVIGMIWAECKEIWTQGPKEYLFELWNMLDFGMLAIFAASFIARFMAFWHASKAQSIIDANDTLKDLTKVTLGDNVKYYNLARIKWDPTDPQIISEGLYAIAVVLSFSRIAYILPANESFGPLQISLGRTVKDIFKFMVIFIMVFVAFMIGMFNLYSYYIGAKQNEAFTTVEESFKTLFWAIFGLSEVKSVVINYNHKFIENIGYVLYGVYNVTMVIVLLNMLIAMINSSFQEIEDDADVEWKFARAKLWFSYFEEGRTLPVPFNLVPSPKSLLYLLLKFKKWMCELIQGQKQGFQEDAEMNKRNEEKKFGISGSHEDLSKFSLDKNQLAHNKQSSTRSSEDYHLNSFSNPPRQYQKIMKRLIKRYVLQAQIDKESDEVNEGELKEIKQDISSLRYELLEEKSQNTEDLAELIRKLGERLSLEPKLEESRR
# TRPC6 inh: inhibitors of mouse TRPC6 channel. Q61143. B-score at 10 µM. AID 2553. HEK293-TRPC6, membrane potential dye, ACh-evoked depolarization; hits give low values. 310,000 tested, 1.1% active;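 active = B-score under library mean minus 3 SD, initial fluorescence not abnormally high, positive integrated signal ratio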;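 note: B-score derived from integrated fluorescence ratio over the kinetic read; more negative B-score means stronger inhibition of depolarization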
# TRPC4 PAM: TRPC4 (mouse) allosteric potentiation; 310,000 tested, 0.42% active; HEK293 TRPC4beta/mu-opioid, DAMGO EC20, Fluo-4 Ca2+ flux; hits give high values; B-score at 10 µM; AID 2227; Q9QUQ5;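 active = B-score of calcium response area above 5 SD of library B-scores, with initial fluorescence ratio within 5 SD of library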;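 note: B-score of integrated fluorescence ratio over time as area under calcium response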
# TRPC4 block: inhibitors of mouse TRPC4 channel; HEK293 TRPC4beta/mu-opioid, DAMGO-evoked Fluo4 calcium flux; hits give low values; 300,000 tested, 0.39% active; AID 2247; B-score at 10 µM;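 active = B-score over 3 SD under the library average, no early fluorescence shift, positive overall ratio signal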
#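 Material: HEK293 cells with stable TRPC4beta plus mu-opioid receptor expression; probe or stimulus: DAMGO in two steps, submaximal then maximal; technique: Fluo4 calcium fluorescence by kinetic imaging, 5 s 1 Hz baseline; measure: integrated fluorescence ratio relative to baseline, converted to per-well B score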
# TRPC4 act: activators of mouse TRPC4 channel; B-score at 10 µM; 310,000 tested, 0.49% active; HEK293 TRPC4beta/mu-opioid, Fluo4 calcium fluorescence; hits give high values;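 active = B-score above 5 SD of library B-scores, and initial fluorescence ratio not above library mean plus 5 SD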;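 note: positive B-score marks a calcium rise read as TRPC4 activation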
#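 System – HEK293 cells stably co-expressing mouse TRPC4beta and mu-opioid receptor · Signal – Fluo4 calcium-sensitive dye fluorescence, kinetic, 1 Hz baseline · Benchmarks – buffer (low) and maximal DAMGO (high) · Read-out – B score of integrated fluorescence ratio per well · Incubation – dye loading 45 min room temperature, 110 s kinetic read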
# TRPC4 spec 2: second check of whether TRPC6 inhibitors also affect mouse TRPC4 | 920 tested, 42% active | shares compounds with TRPC6 inh | HEK293 TRPC4/MOR, membrane potential dye fluorescence; channel activated by saturating DAMGO dose | AID 2776 | inhibition, % at 10 µM;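 active = compounds whose fluorescence signal differed from control wells by over 3 SD, either direction, in both duplicate plates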
# TRPC4 spec: selectivity of TRPC6 inhibitors: effect on mouse TRPC4 | shares compounds with TRPC6 inh | HEK293 TRPC4/mu-opioid, membrane potential fluorescence | activity change, negative = inhibition, % at 10 µM | 920 tested, 61% active | AID 2777;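 active = rise or fall in signal beyond 3 SD of buffer-only wells in both replicate plates, either sign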;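 note: integrated kinetic ratio of fluorescence range over baseline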
# HEK293 MPD ctr 2-1: second counter-screen for TRPC6 inhibitors: parental HEK293 cells; shares compounds with TRPC6 inh; parental HEK293 membrane potential dye fluorescence; maximal acetylcholine challenge after compound addition; signal change vs control, % at 10 µM; 920 tested, 31% active;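 active = membrane potential signal moving either way by over 3 SD of the maximum-effect control, in both duplicate plates, meaning non-specific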
# HEK293 MPD ctr-1: counter-screen for TRPC6 inhibitors: effect in parental HEK293 cells; AID 2780; shares compounds with TRPC6 inh; parental HEK293 membrane potential dye fluorescence; 920 tested, 60% active; membrane potential signal change, % at 10 µM;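 active = membrane potential signal shifting up or down by more than 3 SD of buffer-only wells, on both duplicate plates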
# HEK293 MPD ctr-2: checks TRPC6 modulator effects in parental HEK293 cells; membrane potential dye fluorescence; 2,400 tested, 51% active; membrane potential signal change, % at 10 µM; shares compounds with TRPC6 inh;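 active = membrane potential signal moves up or down beyond 5 SD from buffer-only wells, on both duplicate plates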
# HEK293 MPD ctr 2-2: second counter-screen for TRPC6 modulators: effect in parental HEK293 cells; AID 488926; membrane potential dye fluorescence; after compound, maximal acetylcholine stimulation; inhibition, % at 10 µM; shares compounds with TRPC6 inh; 2,400 tested, 14% active;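 active = membrane potential signal drops by more than 5 SD from the mean control signal, in both duplicate plates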;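 note: plate controls were acetylcholine ECmax control wells for no effect and buffer only wells for full effect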
# TRPC4 ctr mod: tests whether TRPC6 modulators also affect mouse TRPC4. HEK293 TRPC4/mu-opioid, membrane potential fluorescence. AID 488927. shares compounds with TRPC6 inh. percent change from control (negative = decrease, positive = increase), % at 10 µM. 2,400 tested, 69% active;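 active = membrane potential signal moved up or down beyond 5 SD of buffer control wells, in both duplicate plates, actives on both sides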;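 note: plate controls were assay buffer wells for no effect and DAMGO maximal-effect wells for full effect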
# TRPC4/MOR inh 2: second check of whether TRPC6 modulators also affect mouse TRPC4; inhibition, % at 10 µM; HEK293 TRPC4/mu-opioid, membrane potential dye fluorescence; stimulated with maximal-effect DAMGO; shares compounds with TRPC6 inh; 2,400 tested, 55% active;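 active = drop in membrane potential signal beyond 5 SD of the control wells in both duplicate plates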;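 note: TRPC4 counter screen for TRPC6 hits run under conditions tuned for TRPC6 not TRPC4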
# TRPC6 inh conf: confirmation of mouse TRPC6 inhibitors; inhibition, % at 10 µM; 3,300 tested, 43% active; shares compounds with TRPC6 inh; HEK293-TRPC6, membrane potential dye, ACh-evoked depolarization; AID 488960;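 active = fluorescence ratio falls more than 5 SD below the full-stimulation control mean, in both duplicate runs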;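 note: integrated fluorescence ratio of peak minus minimum over baseline after agonist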
# TRPC6 act confirm: mouse TRPC6 activator confirmation; HEK293-TRPC6 membrane potential dye fluorescence, FDSS; AID 488961; 2,800 tested, 11% active; shares compounds with TRPC6 inh; activation, % at 10 µM;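 active = ratio signal rise beyond 5 SD above unstimulated control wells' mean, seen in both duplicate runs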;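 note: plate controls were buffer EC0 wells for no effect and acetylcholine ECmax response for full effect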
# Starred values were filed as active, the others as inactive; i = inactive; · = no result given.
SMILES,TRPC6 act,TRPC6 inh,TRPC4 PAM,TRPC4 block,TRPC4 act,HEK293 MPD ctr-2,HEK293 MPD ctr 2-2,TRPC4 ctr mod,TRPC4/MOR inh 2,TRPC6 inh conf,TRPC6 act confirm,others
Cn1c(O)c(/C=C/C=Nc2ccccc2)c(=O)n(C)c1=S,i,i,i,i,i,·,·,·,·,·,·,
COc1cccc(O)c1CN1CCCC(C(=O)c2ccccc2SC)C1 (configuration not stated),i,-5.6*,i,i,i,192%*,i,26%*,54%*,i,·,
CCc1ccc(CNCCc2ccc(F)cc2)cc1,i,i,i,i,i,·,·,·,·,·,·,
COC(=O)C(O)(c1ccc(N(C)C(=O)OC(C)C)cc1)C(F)(F)F (configuration not stated),i,i,i,i,i,·,·,·,·,·,·,
CCC[N+]12CCC(CC1)C(=C(c1ccccc1)c1ccccc1)C2,i,-5.8*,i,i,i,i,i,14%*,i,64%*,·,
Cc1ccccc1CCNCc1cc2cccc(C)c2[nH]c1=O,i,-11*,i,i,i,·,·,·,·,94%*,i,TRPC4 spec 2=16%*;TRPC4 spec=i;HEK293 MPD ctr 2-1=i;HEK293 MPD ctr-1=0.1%*
COc1ccc(OCCOc2cccc(C=C3C(=O)NC(=O)NC3=O)c2)cc1,i,i,i,i,i,·,·,·,·,·,·,
CCCCc1ccc2[nH]cc(CCN)c2c1,i,-5.2*,i,i,i,i,i,i,47%*,50%*,i,
O=C(Nc1cccc(C(F)(F)F)c1)OC1CN2CCC1CC2 (configuration not stated),i,-6.5*,i,i,i,i,i,i,i,54%*,i,
COc1cc2c(cc1O)CC1c3c(cc(O)c(OC)c3-2)CCN1C (configuration not stated),i,i,i,i,i,·,·,·,·,·,·,
CN(C)CCSC1c2ccccc2CSc2ccccc21 (configuration not stated),i,-6.2*,i,i,i,i,78%*,11%*,50%*,74%*,·,
N#CC1=C(N)Oc2c(c(=O)sc3ccccc23)C1c1cccnc1 (configuration not stated),i,i,i,i,i,·,·,·,·,·,·,
OC(c1ccccc1)(c1ccccc1)C1CN2CCC1CC2 (configuration not stated),i,-7.9*,i,i,i,·,·,·,·,i,i,TRPC4 spec 2=i;TRPC4 spec=i;HEK293 MPD ctr 2-1=i;HEK293 MPD ctr-1=i
O=[N+]([O-])c1ccc(N2CCCC2)c2ncccc12,i,i,i,i,i,·,·,·,·,·,·,
Cc1ccc(CN2C3CCCC2CC(NC(=O)Nc2cccc(F)c2)C3)cc1 (configuration not stated),i,-6.5*,i,i,53*,i,i,26%*,96%*,49%*,·,
CCC(CO)(C(=O)OC1CC2CCC(C1)N2C)c1ccccc1 (configuration not stated),i,-7.6*,i,i,i,·,·,·,·,89%*,i,TRPC4 spec 2=i;TRPC4 spec=i;HEK293 MPD ctr 2-1=-46%*;HEK293 MPD ctr-1=i
COc1c2c(cc3c1OCO3)CC[N+](C)=C2,i,i,i,i,i,·,·,·,·,·,·,
C=CCSc1nc2c(c(-c3ccsc3)c1C#N)CN(C)CC2,i,-10*,i,i,i,·,·,·,·,i,i,TRPC4 spec 2=i;TRPC4 spec=-18%*;HEK293 MPD ctr 2-1=i;HEK293 MPD ctr-1=-239%*
N#Cc1c(N2CCNCC2)nc(-c2ccco2)c2c1CCCC2,i,-7.8*,i,i,i,·,·,·,·,58%*,i,TRPC4 spec 2=28%*;TRPC4 spec=-14%*;HEK293 MPD ctr 2-1=i;HEK293 MPD ctr-1=-228%*
OC(Cc1ccccc1)(c1ccccc1)C1CN2CCC1CC2 (configuration not stated),i,-5.4*,i,i,i,152%*,i,33%*,i,52%*,·,
c1ccc([C@@H]2CO2)cc1,i,i,i,i,i,·,·,·,·,·,·,
CN1CC2([N+](=O)[O-])CC=C(Cl)C([N+](=O)[O-])(C1)C2 (configuration not stated),i,i,i,i,i,·,·,·,·,·,·,
Cc1c(N=Nc2c(O)[nH]c(=S)[nH]c2=O)c(=O)n(-c2ccccc2)n1C,i,i,i,i,i,·,·,·,·,·,·,
COc1ccc(Cc2c(O)[nH]c(=O)[nH]c2=O)c(OC)c1,16*,i,i,i,i,i,i,i,i,i,i,
CN1CCN(c2ccc3c(c2)S(=O)(=O)c2ccccc2C3=O)CC1,i,-5.3*,i,i,i,90%*,i,-52%*,32%*,i,i,
O=C(c1ccc(Cl)cc1)C1CCCN(C2CCSCC2)C1 (configuration not stated),i,-7*,i,-5*,i,130%*,i,28%*,50%*,44%*,·,

# High-throughput results deposited in PubChem BioAssay by Johns Hopkins Ion Channel Center.
